According to ChEMBL document CHEMBL1153278, “Discovery of novel non-peptidic beta-alanine piperazine amide derivatives and their optimization to achiral, easily accessible, potent and selective somatostatin sst1 receptor antagonists” (Bioorg Med Chem Lett, 2009):

What was measured:
[1] = molecular target: Somatostatin receptor type 1 (Rattus norvegicus, UniProt P28646); assay: Binding affinity to rat sst1 receptor
Outline: (§1)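 Receptor binding run on rat sst1 and sst2 and on human sst1–sst5; affinities given as pKd, mean ± SEM of 3–6 experiments.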

Rattus norvegicus = organism: Rattus norvegicus; assay: Selectivity for rat sst1 receptor over rat sst2 receptor
[2] = molecular target: Somatostatin receptor type 2 (Rattus norvegicus, UniProt P30680); assay: Binding affinity to rat sst2 receptor; outline: as §1
Somatostatin receptor type 2 (Rattus norvegicus, UniProt P30680), sequence (P30680 whole entry): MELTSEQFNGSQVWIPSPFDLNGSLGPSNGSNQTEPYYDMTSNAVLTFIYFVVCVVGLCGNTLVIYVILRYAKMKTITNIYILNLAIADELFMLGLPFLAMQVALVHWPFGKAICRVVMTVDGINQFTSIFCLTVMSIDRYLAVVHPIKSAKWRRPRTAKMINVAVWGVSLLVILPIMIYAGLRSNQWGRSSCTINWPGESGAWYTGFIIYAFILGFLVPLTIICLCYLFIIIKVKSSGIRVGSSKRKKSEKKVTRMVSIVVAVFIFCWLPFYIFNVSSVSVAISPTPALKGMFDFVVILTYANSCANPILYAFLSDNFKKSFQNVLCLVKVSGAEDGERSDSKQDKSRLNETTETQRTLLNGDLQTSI

[3] = molecular target: Somatostatin receptor type 4 (Homo sapiens, UniProt P31391); assay: Binding affinity to human sst4 receptor; outline: as §1
Somatostatin receptor type 4, sequence (P31391 whole entry): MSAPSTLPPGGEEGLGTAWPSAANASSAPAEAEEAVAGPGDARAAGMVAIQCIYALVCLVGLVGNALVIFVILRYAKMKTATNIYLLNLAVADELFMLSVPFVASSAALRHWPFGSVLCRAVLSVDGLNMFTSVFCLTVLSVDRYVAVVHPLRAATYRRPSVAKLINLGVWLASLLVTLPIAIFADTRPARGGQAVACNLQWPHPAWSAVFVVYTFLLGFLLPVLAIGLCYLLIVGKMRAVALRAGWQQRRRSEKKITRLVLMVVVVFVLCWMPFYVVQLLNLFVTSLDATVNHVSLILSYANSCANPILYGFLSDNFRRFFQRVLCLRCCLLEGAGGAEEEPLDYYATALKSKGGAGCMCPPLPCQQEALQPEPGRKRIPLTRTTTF

[4] = molecular target: T1, Somatostatin receptor type 1 (Homo sapiens, UniProt P30872); assay: Binding affinity to human sst1 receptor; outline: as §1
T1 sequence (P30872 whole entry): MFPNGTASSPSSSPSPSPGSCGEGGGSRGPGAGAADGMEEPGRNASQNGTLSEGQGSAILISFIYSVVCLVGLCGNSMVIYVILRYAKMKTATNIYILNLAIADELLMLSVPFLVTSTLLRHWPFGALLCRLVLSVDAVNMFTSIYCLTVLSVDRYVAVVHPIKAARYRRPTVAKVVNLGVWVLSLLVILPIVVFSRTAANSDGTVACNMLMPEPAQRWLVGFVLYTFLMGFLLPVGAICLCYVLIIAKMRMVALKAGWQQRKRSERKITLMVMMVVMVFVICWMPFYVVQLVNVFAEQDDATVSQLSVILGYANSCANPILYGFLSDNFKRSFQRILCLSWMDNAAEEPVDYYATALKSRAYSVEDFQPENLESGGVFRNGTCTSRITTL

[5] = molecular target: Somatostatin receptor type 3 (Homo sapiens, UniProt P32745); assay: Binding affinity to human sst3 receptor; outline: as §1
Somatostatin receptor type 3, sequence (P32745 whole entry): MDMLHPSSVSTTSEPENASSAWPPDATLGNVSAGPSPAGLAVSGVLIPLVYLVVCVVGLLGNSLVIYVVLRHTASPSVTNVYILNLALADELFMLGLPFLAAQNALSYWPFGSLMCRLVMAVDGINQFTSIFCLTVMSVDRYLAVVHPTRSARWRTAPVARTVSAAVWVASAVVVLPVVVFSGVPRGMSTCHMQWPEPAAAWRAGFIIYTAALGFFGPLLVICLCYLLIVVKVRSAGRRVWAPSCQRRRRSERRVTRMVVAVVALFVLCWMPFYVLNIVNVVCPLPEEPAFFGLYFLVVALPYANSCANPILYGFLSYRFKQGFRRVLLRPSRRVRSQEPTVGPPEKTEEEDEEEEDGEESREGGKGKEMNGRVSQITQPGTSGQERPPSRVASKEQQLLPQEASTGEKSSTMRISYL

[6] = Tmax in mouse at 10 umol/kg, iv and 30 umol/kg, po; type: ADME, organism-based; conditions: in vivo
Outline: (§2)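 Mice dosed by the intravenous and the oral route; drug levels followed in both plasma and brain; apparent terminal half-life taken from plasma; oral bioavailability estimated.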

[7] = Oral bioavailability in mouse at 30 umol/kg; type: ADME, organism-based; conditions: in vivo; outline: as §2
[8] = molecular target: Somatostatin receptor type 5 (Homo sapiens, UniProt P35346); assay: Binding affinity to human sst5 receptor; outline: as §1
Somatostatin receptor type 5, sequence (P35346 whole entry): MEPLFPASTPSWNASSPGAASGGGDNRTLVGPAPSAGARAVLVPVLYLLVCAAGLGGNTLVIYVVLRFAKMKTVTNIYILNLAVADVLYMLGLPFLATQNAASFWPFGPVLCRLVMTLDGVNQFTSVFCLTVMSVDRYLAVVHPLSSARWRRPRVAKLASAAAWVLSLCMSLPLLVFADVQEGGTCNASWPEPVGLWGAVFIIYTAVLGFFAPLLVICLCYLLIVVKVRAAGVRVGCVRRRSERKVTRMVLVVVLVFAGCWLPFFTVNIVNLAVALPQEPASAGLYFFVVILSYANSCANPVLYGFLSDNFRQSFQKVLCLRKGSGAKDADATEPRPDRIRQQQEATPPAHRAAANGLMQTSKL

D(2) dopamine receptor = D(2) dopamine receptor (Homo sapiens, UniProt P14416); assay: Binding affinity to dopamine D2 receptor
D(2) dopamine receptor, sequence (P14416 whole entry): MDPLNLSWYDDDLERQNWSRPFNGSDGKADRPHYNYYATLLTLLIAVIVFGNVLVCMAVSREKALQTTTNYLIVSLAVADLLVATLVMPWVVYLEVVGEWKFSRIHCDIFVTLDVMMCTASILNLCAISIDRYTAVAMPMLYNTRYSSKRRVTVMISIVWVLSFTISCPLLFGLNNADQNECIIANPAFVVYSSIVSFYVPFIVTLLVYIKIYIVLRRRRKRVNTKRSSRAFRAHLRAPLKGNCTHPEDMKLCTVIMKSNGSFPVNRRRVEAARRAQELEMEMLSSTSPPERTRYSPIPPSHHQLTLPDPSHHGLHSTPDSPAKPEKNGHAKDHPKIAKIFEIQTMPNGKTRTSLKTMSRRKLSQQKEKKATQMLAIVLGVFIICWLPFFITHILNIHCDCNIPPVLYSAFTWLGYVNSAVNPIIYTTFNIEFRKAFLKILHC

[9] = Binding affinity to adrenergic alpha1 receptor
Cytochrome P450 2D6 = Cytochrome P450 2D6 (Homo sapiens, UniProt P10635); assay: Inhibition of human CYP2D6 by microplate-based direct fluorometric assay; type: ADME
Cytochrome P450 2D6, sequence (P10635 whole entry): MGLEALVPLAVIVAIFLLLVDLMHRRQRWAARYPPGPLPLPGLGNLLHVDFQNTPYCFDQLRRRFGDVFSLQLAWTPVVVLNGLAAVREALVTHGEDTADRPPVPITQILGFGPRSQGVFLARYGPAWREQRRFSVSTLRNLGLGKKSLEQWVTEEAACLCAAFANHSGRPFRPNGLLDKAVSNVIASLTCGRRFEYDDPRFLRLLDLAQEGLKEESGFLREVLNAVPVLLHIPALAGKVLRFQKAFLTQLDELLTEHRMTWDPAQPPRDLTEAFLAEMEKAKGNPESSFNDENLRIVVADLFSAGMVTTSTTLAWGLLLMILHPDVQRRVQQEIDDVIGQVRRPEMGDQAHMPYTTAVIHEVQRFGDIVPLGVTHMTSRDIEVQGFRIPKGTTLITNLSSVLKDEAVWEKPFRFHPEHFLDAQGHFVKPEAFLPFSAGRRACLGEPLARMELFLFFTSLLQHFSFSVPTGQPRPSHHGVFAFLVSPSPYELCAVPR

[10] = molecular target: Somatostatin receptor type 1 (Rattus norvegicus) (UniProt P28646); assay: Antagonist activity at rat sst1 receptor assessed as inhibition of forskolin-stimulated cAMP accumulation by luciferase assay; type: functional
Somatostatin receptor type 1 (Rattus norvegicus), sequence (P28646 whole entry): as the sequence (P30872 whole entry) above, with S8P, S11T, P16S, S20G, G25V, G26C, A32S, A45S, T385A, T389S counted along it

V79 = assay: Genotoxicity in Chinese hamster V79 cells by micronucleus test; type: toxicity, cell-based, Cricetulus griseus
Cytochrome P450 3A4 = Cytochrome P450 3A4 (Homo sapiens, UniProt P08684); assay: Inhibition of human CYP3A4 by microplate-based direct fluorometric assay; type: ADME
Cytochrome P450 3A4, sequence (P08684 whole entry): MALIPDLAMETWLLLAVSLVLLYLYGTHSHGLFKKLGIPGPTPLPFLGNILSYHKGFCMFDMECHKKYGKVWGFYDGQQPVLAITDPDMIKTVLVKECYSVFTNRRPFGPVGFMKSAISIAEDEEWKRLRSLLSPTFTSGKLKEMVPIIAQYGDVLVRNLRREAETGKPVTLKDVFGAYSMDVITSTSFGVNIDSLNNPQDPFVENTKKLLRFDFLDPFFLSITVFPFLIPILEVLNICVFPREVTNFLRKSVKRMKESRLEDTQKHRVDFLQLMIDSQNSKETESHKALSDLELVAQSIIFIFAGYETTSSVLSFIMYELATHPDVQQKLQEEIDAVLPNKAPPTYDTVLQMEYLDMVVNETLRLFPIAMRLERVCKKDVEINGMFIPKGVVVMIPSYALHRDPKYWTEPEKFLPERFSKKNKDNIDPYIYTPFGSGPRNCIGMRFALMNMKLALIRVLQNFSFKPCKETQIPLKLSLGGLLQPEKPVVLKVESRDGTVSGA

[11] = Apparent terminal half life in mouse plasma at 10 umol/kg, iv and 30 umol/kg, po; type: ADME, organism-based; conditions: read-out: beta t1/2 (converted); outline: as §2
D(4) dopamine receptor = molecular target: T2, D(4) dopamine receptor (Homo sapiens, UniProt P21917); assay: Binding affinity to dopamine D4 receptor
T2 sequence (P21917 whole entry): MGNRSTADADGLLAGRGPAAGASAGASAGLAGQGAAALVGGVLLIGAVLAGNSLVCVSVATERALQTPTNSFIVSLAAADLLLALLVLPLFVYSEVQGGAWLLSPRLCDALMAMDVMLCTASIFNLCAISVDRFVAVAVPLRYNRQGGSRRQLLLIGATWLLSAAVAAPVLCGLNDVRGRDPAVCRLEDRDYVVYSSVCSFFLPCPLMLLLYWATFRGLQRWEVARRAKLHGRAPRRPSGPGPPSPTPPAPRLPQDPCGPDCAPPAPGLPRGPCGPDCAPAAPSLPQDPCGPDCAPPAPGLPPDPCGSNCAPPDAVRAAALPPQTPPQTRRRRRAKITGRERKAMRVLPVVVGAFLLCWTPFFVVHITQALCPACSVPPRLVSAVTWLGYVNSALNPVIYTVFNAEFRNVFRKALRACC

[12] = molecular target: T1, Somatostatin receptor type 1; assay: Antagonist activity at human sst1 receptor assessed as inhibition of forskolin-stimulated cAMP accumulation by luciferase assay; type: functional
[13] = molecular target: Somatostatin receptor type 2 (Homo sapiens, UniProt P30874); assay: Binding affinity to human sst2 receptor; outline: as §1
Somatostatin receptor type 2 (Homo sapiens, UniProt P30874), sequence (P30874 whole entry): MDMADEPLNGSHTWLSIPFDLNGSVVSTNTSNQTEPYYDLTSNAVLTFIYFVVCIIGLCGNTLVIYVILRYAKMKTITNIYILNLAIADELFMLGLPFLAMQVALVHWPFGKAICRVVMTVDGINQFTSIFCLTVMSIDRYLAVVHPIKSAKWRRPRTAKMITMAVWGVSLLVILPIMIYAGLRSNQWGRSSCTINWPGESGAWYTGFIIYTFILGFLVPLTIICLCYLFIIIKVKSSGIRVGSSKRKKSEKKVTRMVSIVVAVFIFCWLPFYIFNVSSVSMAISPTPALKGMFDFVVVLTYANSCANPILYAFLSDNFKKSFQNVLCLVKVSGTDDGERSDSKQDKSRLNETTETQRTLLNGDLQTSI

Cytochrome P450 2C19 = Cytochrome P450 2C19 (Homo sapiens, UniProt P33261); assay: Inhibition of human CYP2C19 by microplate-based direct fluorometric assay; type: ADME
Cytochrome P450 2C19, sequence (P33261 whole entry): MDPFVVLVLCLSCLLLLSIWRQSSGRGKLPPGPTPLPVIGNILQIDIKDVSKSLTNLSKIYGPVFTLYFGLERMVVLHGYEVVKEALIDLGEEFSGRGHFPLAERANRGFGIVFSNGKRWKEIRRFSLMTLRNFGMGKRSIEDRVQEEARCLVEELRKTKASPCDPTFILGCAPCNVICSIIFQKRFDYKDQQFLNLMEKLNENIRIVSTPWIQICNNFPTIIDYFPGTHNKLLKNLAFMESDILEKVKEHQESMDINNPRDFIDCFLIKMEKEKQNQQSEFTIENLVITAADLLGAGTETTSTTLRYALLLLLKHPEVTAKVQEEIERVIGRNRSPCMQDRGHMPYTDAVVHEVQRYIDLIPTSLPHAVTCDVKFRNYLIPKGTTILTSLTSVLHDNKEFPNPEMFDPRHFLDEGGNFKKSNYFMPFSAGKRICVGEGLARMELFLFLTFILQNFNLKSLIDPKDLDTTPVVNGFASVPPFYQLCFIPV

[14] = Ratio of drug level in brain to plasma in mouse at 10 umol/kg, iv and 30 umol/kg, po; type: ADME, organism-based
Outline: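 Pharmacokinetic study in mice given a single intravenous dose or an oral dose. Drug concentrations were measured in plasma and brain over time after each route. The brain/plasma concentration ratio was derived for each route.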

Cytochrome P450 1A2 = molecular target: T3, Cytochrome P450 1A2 (Homo sapiens, UniProt P05177); assay: Inhibition of human CYP1A2 by microplate-based direct fluorometric assay; type: ADME
T3 sequence (P05177 whole entry): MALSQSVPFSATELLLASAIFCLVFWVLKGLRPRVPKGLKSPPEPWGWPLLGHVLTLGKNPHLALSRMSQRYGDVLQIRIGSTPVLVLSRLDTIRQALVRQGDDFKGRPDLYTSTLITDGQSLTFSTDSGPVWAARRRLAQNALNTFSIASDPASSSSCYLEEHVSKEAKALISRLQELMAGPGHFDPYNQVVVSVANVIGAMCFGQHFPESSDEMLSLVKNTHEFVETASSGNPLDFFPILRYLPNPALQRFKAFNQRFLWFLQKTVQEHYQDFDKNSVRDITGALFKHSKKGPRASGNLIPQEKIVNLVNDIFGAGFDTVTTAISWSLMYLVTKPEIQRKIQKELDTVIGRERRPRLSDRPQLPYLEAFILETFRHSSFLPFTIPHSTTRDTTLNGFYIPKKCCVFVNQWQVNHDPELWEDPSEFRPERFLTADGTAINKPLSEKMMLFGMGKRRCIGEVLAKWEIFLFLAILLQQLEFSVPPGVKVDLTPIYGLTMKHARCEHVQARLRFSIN

Somatostatin receptor type 1 (Rattus norvegicus, UniProt P28646), sequence (P28646 whole entry): as the sequence (P30872 whole entry) above, with S8P, S11T, P16S, S20G, G25V, G26C, A32S, A45S, T385A, T389S counted along it

| SMILES | Kd [1] | Kd [2] | also measured |
| --- | --- | --- | --- |
| CN(CCC(=O)N1CCN(c2ccc(Cl)cc2)CC1)CCC1c2ccccc2-c2ccccc21 | 1.7 nM | – | – |
| CN(CCC(=O)N1CCN(c2ccc([N+](=O)[O-])cc2)CC1)CCC1c2ccccc2CCc2ccccc21 | 18.2 nM | 3470 nM | fold change (FC) (Rattus norvegicus): > 100 |
| CN(CCC(=O)N1CCN(c2cccc(C(F)(F)F)c2)CC1)CCC1c2ccccc2-c2ccccc21 | 61.7 nM | – | – |
| CN(CCC(=O)N1CCN(c2ccc([N+](=O)[O-])cc2)CC1)CCC1c2ccccc2Cc2ccccc21 | 29.5 nM | 18600 nM | – |
| CN(CCC(=O)N1CCN(c2ccc(F)cc2F)CC1)CCC1c2ccccc2-c2ccccc21 | 3.31 nM | – | – |
| CN(CCC(=O)N1CCN(c2ccc([N+](=O)[O-])cc2)CC1)CCn1c2ccccc2c2ccccc21 | 331 nM | 14500 nM | – |
| CN(CCC(=O)N1CCN(c2ccc(F)cc2)CC1)CCC1c2ccccc2-c2ccccc21 | 1.95 nM | – | – |
| CN(CCC(=O)N1CCN(c2ccc([N+](=O)[O-])cc2)CC1)CCC1c2ccccc2C=Cc2ccccc21 | 11.5 nM | 5130 nM | – |
| CC(C)N(CCC(=O)N1CCN(c2ccc([N+](=O)[O-])cc2)CC1)CCC1c2ccccc2-c2ccccc21 | 4.68 nM | 912 nM | – |
| CN(CCC(=O)N1CCN(c2ccccc2C#N)CC1)CCC1c2ccccc2-c2ccccc21 | 4.57 nM | – | – |
| CN(CCC(=O)N1CCN(c2ccc([N+](=O)[O-])cc2)CC1)CCC(c1ccccc1)c1ccccc1 | 13.8 nM | 8320 nM | – |
| CN(CCC(=O)N1CCN(c2ccc([N+](=O)[O-])cc2)CC1)CCc1cccc2ccccc12 | 77.6 nM | 8710 nM | – |
| CN(CCC(=O)N1CCN(c2ccc([N+](=O)[O-])cc2)CC1)CCc1ccc2ccccc2c1 | 275 nM | 16600 nM | – |
| CN(CCC(=O)N1CCN(c2ccncc2)CC1)CCC1c2ccccc2-c2ccccc21 | 21.4 nM | – | – |

Now from value to compound, other results behind:

| Kd [1] | Kd [2] | SMILES | also measured |
| --- | --- | --- | --- |
| 1.1 nM | – | CN(CCC(=O)N1CCN(c2ccc3nccn3n2)CC1)CCC1c2ccccc2-c2ccccc21 | – |
| 17.8 nM | – | CN(CCC(=O)N1CCN(c2cccc(Cl)c2)CC1)CCC1c2ccccc2-c2ccccc21 | – |
| 7.08 nM | 4070 nM | C=CCN(CCC(=O)N1CCN(c2ccc([N+](=O)[O-])cc2)CC1)CCC1c2ccccc2-c2ccccc21 | – |
| 1.91 nM | – | CN(CCC(=O)N1CCN(c2ccc(Cl)c(Cl)c2)CC1)CCC1c2ccccc2-c2ccccc21 | – |
| 0.955 nM | 1820 nM | CCN(CCC(=O)N1CCN(c2ccc([N+](=O)[O-])cc2)CC1)CCC1c2ccccc2-c2ccccc21 | – |
| 0.324 nM | 8130 nM | CN(CCC(=O)N1CCN(c2ccc3nonc3c2)CC1)CCC1c2ccccc2Oc2ccccc21 | Kd [3]: 1450 nM; Kd [4]: 2.14 nM; Kd [5]: 1620 nM; fold change (FC) (Rattus norvegicus): > 10000 |
| 6.61 nM | – | CN(CCC(=O)N1CCN(c2ccc(=O)n(C)n2)CC1)CCC1c2ccccc2-c2ccccc21 | – |
| 45.7 nM | 6920 nM | O=C(CCN(CCC1c2ccccc2-c2ccccc21)CC1CC1)N1CCN(c2ccc([N+](=O)[O-])cc2)CC1 | – |
| 0.776 nM | 6460 nM | CN(CCC(=O)N1CCN(c2ccc(F)c(F)c2)CC1)CCC1c2ccccc2Oc2ccccc21 | Kd [3]: 3390 nM; Tmax [6]: 1 h; bioavailability [7]: 19%; Kd [8]: 14500 nM; Kd [4]: 1.62 nM; Kd (D(2) dopamine receptor): 490 nM; pKd [9]: 6.55; IC50 (Cytochrome P450 2D6): < 1000 nM; Kd [5]: 2820 nM; pKb [10]: 7.93; Activity (V79): Non-toxic; IC50 (Cytochrome P450 3A4): > 10000 nM; fold change (FC) (Rattus norvegicus): > 10000; half-life [11]: 11 h; Kd (D(4) dopamine receptor): 490 nM; pKb [12]: 8.13; Kd [13]: 6920 nM; IC50 (Cytochrome P450 2C19): > 10000 nM; Kp [14]: > 1; IC50 (Cytochrome P450 1A2): > 10000 nM |
| 3.63 nM | – | CN(CCC(=O)N1CCN(c2cccc(F)c2)CC1)CCC1c2ccccc2-c2ccccc21 | – |
| 0.708 nM | 6920 nM | CN(CCC(=O)N1CCN(c2ccc([N+](=O)[O-])cc2)CC1)CCC1c2ccccc2-c2ccccc21 | fold change (FC) (Rattus norvegicus): > 1000 |
| 12.6 nM | 6030 nM | CN(CCC(=O)N1CCN(c2ccc([N+](=O)[O-])cc2)CC1)CCC1c2ccccc2Sc2ccccc21 | – |
| 0.741 nM | 4170 nM | CN(CCC(=O)N1CCN(c2ccc3nonc3c2)CC1)CCC1c2ccccc2-c2ccccc21 | Kd [3]: 1150 nM; Kd [4]: 2.63 nM; Kd [5]: 1200 nM; fold change (FC) (Rattus norvegicus): > 10000; Kd [13]: 4170 nM |
| 0.891 nM | 6760 nM | CN(CCC(=O)N1CCN(c2ccc([N+](=O)[O-])cc2)CC1)CCC1c2ccccc2Oc2ccccc21 | fold change (FC) (Rattus norvegicus): > 1000 |
| > 1000 nM | – | Cc1cccc(C)c1N1CCN(C(=O)CCN(C)CCC2c3ccccc3-c3ccccc32)CC1 | – |
| 4.57 nM | – | CN(CCC(=O)N1CCN(c2ccc3c(c2)OCO3)CC1)CCC1c2ccccc2-c2ccccc21 | – |
| 2.14 nM | – | CN(CCC(=O)N1CCN(c2cccc(=O)n2C)CC1)CCC1c2ccccc2-c2ccccc21 | – |
| 24 nM | – | CN(CCC(=O)N1CCN(c2ccccc2Cl)CC1)CCC1c2ccccc2-c2ccccc21 | – |
| 31.6 nM | – | CN(CCC(=O)N1CCN(c2ccc(C(F)(F)F)cc2)CC1)CCC1c2ccccc2-c2ccccc21 | – |
| 0.575 nM | 19500 nM | CN(CCC(=O)N1CCN(c2ccc(F)c(F)c2)CC1)CCC1c2ccccc2-c2ccccc21.Cl | Kd [3]: 2400 nM; Tmax [6]: 1 h; bioavailability [7]: 7%; Kd [4]: 5.37 nM; Kd (D(2) dopamine receptor): 776 nM; pKd [9]: 6.53; IC50 (Cytochrome P450 2D6): 1300 nM; Kd [5]: 2690 nM; pKb [10]: 8.55; Activity (V79): Non-toxic; IC50 (Cytochrome P450 3A4): > 10000 nM; fold change (FC) (Rattus norvegicus): > 10000; half-life [11]: 6 h; Kd (D(4) dopamine receptor): 126 nM; pKb [12]: 8.46; Kd [13]: 12300 nM; IC50 (Cytochrome P450 2C19): > 10000 nM; Kp [14]: > 1; IC50 (Cytochrome P450 1A2): > 10000 nM |
